Bfl-1 A1 inh = inhibitors of the anti-apoptotic protein A1, read as caspase activation; MEF A1-2A-BIM cells, Caspase-Glo 3/7 luminescence, 3 h; percent of clofoctol response, vehicle zero; caspase activation, % (concentration not given with the values); 330,000 compounds, 0.066% hits; AID 2462;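 active means over half of replicate activation scores above 10%, or exactly half above 10 with the replicate mean above 10; inconclusive means replicate mean below 10 yet half the replicates above 10; inactive means over half of replicates below 10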
MC4R antag cAMP = antagonists of human melanocortin 4 receptor (MC4R) | AID 540295 | 360,000 compounds, 0.48% hits | MC4R-expressing cells, MTII-stimulated cAMP, LANCE TR-FRET | inhibition, % at 6.5 µM | P32245;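 active means inhibition above its plate's cutoff, the mean of tested wells on that plate plus 3 SD, cut at about 29% in these data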;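 further: 0% = Melanotan II alone and 100% = Melanotan II plus saturating MCL0020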
Target sequence (P32245 whole entry, looked up): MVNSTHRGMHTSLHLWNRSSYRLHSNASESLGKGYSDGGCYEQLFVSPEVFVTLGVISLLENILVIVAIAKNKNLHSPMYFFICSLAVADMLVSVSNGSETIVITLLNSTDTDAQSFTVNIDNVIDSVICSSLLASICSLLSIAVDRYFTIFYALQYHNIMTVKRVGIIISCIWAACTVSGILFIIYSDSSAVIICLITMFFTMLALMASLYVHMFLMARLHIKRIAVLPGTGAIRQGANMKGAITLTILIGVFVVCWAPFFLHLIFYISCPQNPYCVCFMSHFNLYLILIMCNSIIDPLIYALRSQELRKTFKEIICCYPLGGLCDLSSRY
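Material – human MC4R-expressing U2OS cells · Repeats – no replicates · Detection – TR-FRET with Eu-cAMP and labeled anti-cAMP, 671 nm · Times – compound 30 min, challenge 1 h, detection 1 h · Compound – single nominal compound dose of 6.5 µM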
NLRP3 yeast inh = NALP3 inhibition in yeast; inhibition, % at 10 µM; Yeast reconstituted NLRP3/ASC/caspase-1, beta-gal luminescence, 24 h; AID 2825; 330,000 compounds, 0.39% hits;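 active means inhibition of 50% or more; inactive means inhibition below 50%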;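 further: plate controls were induced DMSO wells for no effect and uninduced yeast grown without galactose for full effect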
TbMetRS inhib = blocks T. brucei methionyl-tRNA synthetase activity; inhibition, % at 11.9 µM; purified T. brucei MetRS, ATP depletion, Kinase-Glo luminescence; 360,000 compounds, 0.4% hits;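 active means inhibition above a per-plate cutoff of the control wells' mean inhibition plus 3 SD, cut at about 5.5% in these data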;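 further: 0% = DMSO wells median and 100% = median of wells with control inhibitor compound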
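Material: parasite MetRS enzyme / Replication: singlicate, one well per compound / Signal: luminescence of leftover ATP / Schedule: 2 h aminoacylation at 25 °C after 15 min preincubation / Medium: HEPES-MgCl2-KCl buffer plus DTT, spermine, BSA, pyrophosphatase / Doses: 11.9 µM single point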
NALP1 yeast inh = NALP1 inhibition; inhibition, % at 10 µM; S. cerevisiae NALP1/ASC/caspase-1 growth, X-gal OD620, 72 h; 280,000 compounds, 0.61% hits; in the data active means inhibition mostly above about 24%, no sharp cut-off; inactive means mostly below about 32%
MC4R ag barr = agonists of human melanocortin 4 receptor (MC4R) beta-arrestin; U2OS MC4R beta-arrestin complementation, luminescence; percent of melanotan II response, DMSO zero; P32245; 360,000 compounds, 0.98% hits; AID 540308; activation, % at 8.9 µM;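 active means activation above a per-plate cutoff, the mean activation of sample wells on that plate plus 3 SD, cut at about 8% in these data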
MC4R barr conf = human MC4R beta-arrestin agonism confirmation; activation, % at 8.9 µM; U2OS MC4R beta-arrestin recruitment, luminescence; scaled DMSO 0%, Melanotan II 100%; AID 602192; shares compounds with MC4R ag barr; 2,400 compounds, 31% hits;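 active means mean activation across replicates above the hit cutoff set in the earlier primary screen, cut at about 8% in these data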
MOR-DOR barr ag = OPRM1-OPRD1 heterodimer agonism counter-screen; shares compounds with MC4R ag barr; U2OS PathHunter beta-arrestin, beta-gal luminescence; percent of deltorphin B response, DMSO zero; activation, % at 9.2 µM; 2,400 compounds, 5.8% hits;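 active means mean activation across replicates exceeds the hit threshold derived in the earlier primary screen, cut at about 18% in these data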;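 further: 100% = deltorphin B at 0.9 µM final and 0% = DMSO alone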
* marks the source's active call; other numbers are inactive results; ? = inconclusive; . = no result shown. Shown are actives, neighbours in structure and some others; about 2.5% of the full set was active somewhere.

SMILES	Bfl-1 A1 inh	MC4R antag cAMP	NLRP3 yeast inh	TbMetRS inhib	NALP1 yeast inh	MC4R ag barr	MC4R barr conf	MOR-DOR barr ag
Cc1c(CCC(=O)NCCCC(=O)O)c(=O)oc2cc3oc4c(c3cc12)CCCC4	1	11	11	-1	20	0	.	.
C[C@]12c3[nH]c4ccccc4c3CCN1C(=O)C(CC(=O)NCCC1=CCCCC1)C[C@@H]2C(=O)N1CCCCC1 (stereo partly drawn)	0	-3	9	-1	.	-1	.	.
CCOc1ccc(CCN2C(=O)C(=O)N([C@H](CCCN(C)Cc3ccccc3)CNCc3ccccc3)C[C@@H]2C(C)C)cc1	.	.	6	.	.	.	.	.
O=C(Nc1cc(S(=O)(=O)N2CCCC2)ccc1OCC(F)(F)F)c1ccncc1	.	3	.	0	.	0	.	.
CCC(C)(C)NC(=O)Cc1ccc(OC)c(OC)c1	1	3	10	-1	9	0	.	.
N#Cc1cc(-c2ccc(Cl)cc2)cnc1Sc1ccc(F)cc1	0	1	-11	0	8	18*	5	5
COc1ccc(Cl)cc1NC(=O)Cc1c(F)cccc1Cl	0	1	-13	0	43	15*	-3	2
Cc1cccc(OCc2nc(C#N)c(NCc3ccc4c(c3)OCO4)o2)c1	1	-4	13	0	0	-1	.	.
COc1ccc(C(=O)Cn2c(C(=O)/C=C/c3ccccc3)nc3ccccc32)cc1	0	11	10	-3	48	23*	9.4*	4
Cc1ccc(S(=O)(=O)NCC(=O)OCC(=O)Nc2ncc(Cl)cc2Cl)cc1	-1	16	13	-1	29	0	.	.
Cc1ccc(NC(=O)c2cc(-n3cnnc3)ccc2Cl)cc1	0	2	10	0	-50	-1	.	.
Cc1ccnn1-c1ccc(C(=O)NCc2ccccc2CN2CCOCC2)cc1	0	4	13	0	.	-1	.	.
Cc1ccc(F)c(CNC(=O)C2(C)CCCN2C(=O)C(C)C)c1F (stereo not drawn)	.	-3	.	0	.	0	.	.
CC(C)c1ccc(NC(=O)CSc2ncccc2C(=O)Oc2cccc([N+](=O)[O-])c2)cc1	0	-14	9	0	19	20*	17*	2
CCOC(=O)C1=C(N)c2ccccc2CC1C(C)C (stereo not drawn)	0	2	4	-1	10	11*	3	8
CC(=O)Nc1cc(-c2cccc(C(=O)N(C)C)c2)cn2c(-c3ccc(C(C)=O)cc3)cnc12	.	21	.	0	.	11*	6	1
CCSc1ccc(C(=O)Nc2cccc(C)n2)cc1[N+](=O)[O-]	-2	4	22	-1	34	36*	-2	7
CS(=O)(=O)N1CCN(c2ccc(NC(=O)c3ccc(-c4ccc(Cl)cc4)o3)cc2)CC1	0	1	16	-1	-13	12*	-1	9
Cc1ccc2nc(SCC(=O)Nc3ccc4[nH]c(=O)[nH]c4c3)[nH]c2c1	.	-11	9	1	.	-2	.	.
COc1ccc(Cl)cc1NC(=O)CC(=O)Nc1cc(Cl)ccc1OC	0	3	15	-1	5	4	.	.
CC(=O)Nc1cc(-c2cccc(N)c2)cn2c(-c3ccccc3)cnc12	.	18	.	0	.	12*	2	3
COc1ccc(NC(=O)CS(=O)(=O)c2cn(CC(=O)N3CCCC3)c3ccccc23)c(OC)c1	0	3	-6	0	8	-2	.	.
C=CC[C@@H](CC(=O)N[C@@H](CO)Cc1ccccc1)C(=O)N[C@@H](COC(=O)[C@@H](CC=C)Cc1ccc(F)cc1)Cc1c[nH]c2ccccc12	2	14	-5	-1	.	20*	4	13
COc1ccccc1OCC(=O)Nc1c2c(nn1-c1ccccc1)CS(=O)(=O)C2	0	-12	-3	-1	18	-2	.	.
COc1ccc(C(=O)Nc2cc(-c3ccc(C)cc3)no2)cc1	-1	-1	16	-2	13	9.8*	-2	5
SMILES	Bfl-1 A1 inh	MC4R antag cAMP	NLRP3 yeast inh	TbMetRS inhib	NALP1 yeast inh	MC4R ag barr	MC4R barr conf	MOR-DOR barr ag
C/C(=C\C=C(C#N)C#N)c1cc(C#N)c(N)o1	.	-15	10	0	21	14*	57*	20*
CCN1CCN(C(=O)/C=C/c2ccc(C(C)C)cc2)CC1	1	6	1	0	.	-3	.	.
COc1ccc(C(=O)NCC2OCCc3ccccc32)cc1 (stereo not drawn)	0	10	18	0	-10	0	.	.
CCCNC(=O)c1cc(C2CCCN(S(=O)(=O)c3cccc4cccnc34)C2)on1 (stereo not drawn)	.	-6	.	0	.	0	.	.
CS(=O)(=O)c1ccc(C(=O)Nc2ccc(N3CCCCC3)cc2)c(Cl)c1	0	-4	-9	-1	14	-1	.	.
Cc1nc2c3ccccc3nc(SCC(=O)c3ccc(Cl)cc3)n2n1	1	-1	13	-1	22	11*	14*	5
CN(C)C(=O)c1ccc(NC(=O)COC(=O)Cn2cc(C(F)(F)F)ccc2=O)cc1	-1	3	15	0	.	-1	.	.
Cc1cc(C(C)(C)CC(C)(C)C)ccc1OCCOCC[N+](C)(C)Cc1ccccc1	1	11	42	-1	.	25*	37*	29*
COc1ccc(CNC(=O)CCCCCn2c(SCC#N)nc3cc4c(cc3c2=O)OCO4)cc1	0	8	-1	0	24	19*	-2	3
COc1cc(OC)c(NC(=O)C2CC(=O)N(c3ccc4c(c3)OCCO4)C2)cc1Cl (stereo not drawn)	0	0	10	0	.	0	.	.
Cn1c2ccccc2c2cnn(CC(=O)Nc3cccc(F)c3)c(=O)c21	0	8	-8	0	.	9.7*	1	3
